Experimental data pooled from the literature.
Each line is one published result; the experiments were not run side by side.
Target: D(3) dopamine receptor (DRD3, Homo sapiens, UniProt P35462)
Concentration: 10 µM

SMILES | assay | inhibition
CN([C@@H]1CCc2c(CC(=O)O)c3ccccc3n2C1)S(=O)(=O)c1ccc(F)cc1 | ligand displacement | -4.25%
Nc1nonc1C(=O)NCCNCc1cccc(OCc2ccccc2F)c1 | enzyme activity, inhibitor | 4.3%
O=C(c1ccc(F)cc1)N(Cc1ccccc1)C1CCCCC1 | cell-free assay | 8%
CCN(Cc1ccccc1C(F)(F)F)C(=O)C1CCN(S(=O)(=O)c2ccc3[nH]ncc3c2)CC1 | ligand displacement, radioligand | 23%
COc1ccc(-c2ccc(CNCC(O)c3ccccc3)o2)cc1Cl (stereo not shown) | enzyme activity, inhibitor | 12.1%
CCN(CC)c1ccc(C2Nc3ccc(C(=O)c4ccccc4)cc3NC3=C2C(=O)CC(C)(C)C3)cc1 (stereo not shown) | ligand displacement, radioligand | 12%
CCCNc1nc2ccccc2n1Cc1ccc(Cl)cc1 | ligand displacement | 40.8%
COc1cccc(N2CCN(C3CC(=O)N(c4cccc(OC)c4)C3=O)CC2)c1 (stereo not shown) | enzyme activity, inhibitor | -37.6%
N#Cc1cc(Cn2c(N3CCCC3)nc3ccccc32)ccc1F | ligand displacement | 39.3%
N#CN1CC[C@H](C(=O)Nc2nc3c(s2)CN(C(=O)CN=[N+]=[N-])CC3)C1 | ligand displacement | -2.14%
